The source made the active and inactive calls. No cut-off for these calls is given here.
What was measured:
[1] = Binding affinity to oligonucleotide d(CGTACG)2 by UV-visible spectroscopy
Outline: (§1)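 Apparent DNA–drug binding constants measured by UV titration at 25 °C, read at λmax 376 nm. A 5.0 x 10^-? M aqueous drug stock was added in increasing amounts to a 1.0 x 10^-5 M oligonucleotide solution.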

[2] = Binding affinity to oligonucleotide d(CGTACG)2 at [drug]/[DNA] ratio of 4 by NMR DOSY experiment
Outline: (§2)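 DOSY at 25 °C on the complex in D2O, 0.1 M NaCl, 10 mM phosphate, pH 6.7, with drug at 5.4 mM. Gradient pulse 1.5 ms, 64 increments. Molecular mass was read from a calibration curve of diffusion standards from glucose up to trypsin (Mr 180–23,500).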

[3] = Binding affinity to oligonucleotide d(CGTATACG)2 by UV-visible spectroscopy; outline: as §1
[4] = Binding affinity to oligonucleotide d(ATGCGCAT)2 by UV-visible spectroscopy; outline: as §1
[5] = Binding affinity to oligonucleotide d(CGTACG)2 at [drug]/[DNA] ratio of 4 by NMR spectroscopy
Outline: (§3)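 1H NMR titration at 600 MHz. A drug stock (23.4 mM) was added in increasing amounts to oligonucleotide up to R = [2]/[DNA] = 4.0. An inverse titration added DNA to 0.2 mM drug. Conditions were D2O, 10 mM phosphate, 0.1 M NaCl, pH 6.7, 25 °C. Shifts were referenced to external DSS.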

[6] = Binding affinity to oligonucleotide d(CGTACG)2 at [drug]/[DNA] ratio of 1 by NMR spectroscopy; outline: as §3
[7] = Binding affinity to oligonucleotide d(CGTACG)2 at [drug]/[DNA] ratio of 3 by NMR DOSY experiment; outline: as §2
[8] = Binding affinity to oligonucleotide d(CGTACG)2 by single diffusion coefficient experiment; outline: as §2
[9] = Binding affinity to oligonucleotide d(CGTACG)2 assessed as intercalation by single diffusion coefficient experiment; outline: as §2
[10] = Binding affinity to oligonucleotide d(CGTACG)2 at [drug]/[DNA] ratio of 2 by NOESY experiment
Outline: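 Phase-sensitive NOESY (TPPI) run at 25 °C in D2O and 15 °C in H2O/D2O 90:10. Sample was complex at R = 2 in 10 mM phosphate pH 6.7 with 100 mM NaCl. Mixing time 300 ms, 2K x 512 FIDs, 1.5 s recycle delay, 80 scans. Ligand–DNA NOEs were treated as transferred NOEs.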

K [1]: 4 ×10³ /M | Activity [2]: Active | K [3]: 1 ×10³ /M | K [4]: 6 ×10³ /M | Activity [5]: Active | Activity [6]: Active | Activity [7]: Active | Activity [8]: Active | Activity [9]: Active
SMILES: Cc1cc(=O)c2ccc3c(c2o1)C(=O)c1c(OCCN(C)C)cccc1C3=O
Activity [10]: Active
